ChEMBL document CHEMBL3124843, “Synthesis, cytostatic, antimicrobial, and anti-HCV activity of 6-substituted 7-(het)aryl-7-deazapurine ribonucleosides” (J Med Chem, 2014)
Calls of active or inactive are those of the source. How the calls were made is not given here.

Assays:
[1] = system: Escherichia coli; assay: Antibacterial activity against multi-resistant Escherichia coli C/16702 after 24 hrs; type: functional, organism-based
[2] = system: Candida parapsilosis; assay: Antifungal activity against Candida parapsilosis after 48 hrs; type: functional, organism-based
[3] = system: Staphylococcus aureus; assay: Antibacterial activity against methicillin-resistant Staphylococcus aureus MRSA 4591 after 24 hrs; type: functional, organism-based
[4] = system: HL-60; assay: Antiproliferative activity against human HL60 cells after 72 hrs by XTT assay; type: functional, cell-based; conditions: HL-60, 72 h
Method in brief: (§1)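 Antiproliferative test on HL-60 promyelocytic leukemia and HeLa S3 cervical carcinoma cells growing in liquid suspension.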

[5] = Cytotoxicity against human HuH7 cells infected with Hepatitis C virus subtype 2a; type: cell-based, Huh-7
[6] = system: Staphylococcus aureus; assay: Antibacterial activity against Staphylococcus aureus CCM 3953 after 24 hrs; type: functional, organism-based
[7] = system: HCT-116; assay: Cytostatic activity against p53-deficient human HCT116 cells after 72 hrs by MTT assay; type: functional, cell-based; conditions: HCT-116, 72 h
Method in brief: (§2)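 IC50 is the concentration that cuts cell growth by 50%, read by quantitative metabolic MTT staining after a 3-day treatment. The resistant sublines were made by raising the concentration of the cytotoxic drug step by step. CEM-DNR-bulk (daunorubicin-selected) stably overexpresses mrp-1. K562-TAX (paclitaxel-selected) expresses only mdr-1. HCT116p53−/− carries null p53 alleles. BJ and MRC-5 are nonmalignant fibroblasts.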

[8] = Antiproliferative activity against human HeLaS3 cells after 72 hrs by XTT assay; type: functional, cell-based; conditions: HeLa S3, 72 h; method in brief: as §1
[9] = system: K562; assay: Cytostatic activity against human K562 cells after 72 hrs by MTT assay; type: functional, cell-based; conditions: K562, 72 h; method in brief: as §2
[10] = system: Enterococcus faecalis; assay: Antibacterial activity against Enterococcus faecalis CCM 4224 after 24 hrs; type: functional, organism-based
[11] = system: Pseudomonas aeruginosa; assay: Antibacterial activity against Pseudomonas aeruginosa CCM 3955 after 24 hrs; type: functional, organism-based
[12] = system: A549; assay: Cytostatic activity against human A549 cells after 72 hrs by MTT assay; type: functional, cell-based; conditions: A549, 72 h; method in brief: as §2
[13] = system: Staphylococcus haemolyticus; assay: Antibacterial activity against methicillin-resistant Staphylococcus haemolyticus A/16568 after 24 hrs; type: functional, organism-based
[14] = system: BJ; assay: Cytostatic activity against human BJ cells after 72 hrs by MTT assay; type: ADME, cell-based; method in brief: as §2
[15] = system: Hepatitis C virus; assay: Antiviral activity against Hepatitis C virus subtype 2a infected in human HuH7 cells; type: functional, organism-based, Hepacivirus hominis; conditions: genotype 2a, Huh-7
[16] = system: HCT-116; assay: Cytostatic activity against human HCT116 cells after 72 hrs by MTT assay; type: functional, cell-based; conditions: HCT-116, 72 h; method in brief: as §2
[17] = system: HepG2; assay: Antiproliferative activity against human HepG2 cells after 72 hrs by XTT assay; type: functional, cell-based; conditions: HepG2, 72 h
[18] = system: Escherichia coli; assay: Antibacterial activity against Escherichia coli CCM 3954 after 24 hrs; type: functional, organism-based
[19] = system: Hepatitis C virus; assay: Antiviral activity against Hepatitis C virus subtype 1b infected in human HuH7 cells; type: functional, organism-based, Hepacivirus hominis; conditions: genotype 1b, Huh-7
[20] = system: Pichia kudriavzevii; assay: Antifungal activity against Candida crusei after 48 hrs; type: functional, organism-based
[21] = system: CCRF-CEM; assay: Cytostatic activity against human CCRF-CEM cells after 72 hrs by MTT assay; type: functional, cell-based; method in brief: as §2
[22] = system: MRC5; assay: Cytostatic activity against human MRC5 cells after 72 hrs by MTT assay; type: ADME, cell-based; conditions: MRC5, 72 h; method in brief: as §2
[23] = Cytostatic activity against human CEM-DNR-bulk cells after 72 hrs by MTT assay; type: functional, cell-based; method in brief: as §2
[24] = Cytotoxicity against human HuH7 cells infected with Hepatitis C virus subtype 1b; type: cell-based, Huh-7
[25] = system: Candida tropicalis; assay: Antifungal activity against Candida tropicalis after 48 hrs; type: functional, organism-based
[26] = system: Pseudomonas aeruginosa; assay: Antibacterial activity against multi-resistant Pseudomonas aeruginosa A/16575 after 24 hrs; type: functional, organism-based
[27] = system: K562; assay: Cytostatic activity against paclitaxel-resistant human K562 cells after 72 hrs by MTT assay; type: functional, cell-based; conditions: K562, 72 h; method in brief: as §2
[28] = system: Candida albicans; assay: Antifungal activity against Candida albicans after 48 hrs; type: functional, organism-based

SMILES | Activity [1] | Activity [2] | Activity [3] | IC50 [4] [µM] | CC50 [5] [µM] | Activity [6] | IC50 [7] [µM] | IC50 [8] [µM] | IC50 [9] [µM] | Activity [10] | Activity [11] | IC50 [12] [µM] | Activity [13] | IC50 [14] [µM] | EC50 [15] [µM] | IC50 [16] [µM] | IC50 [17] [µM] | Activity [18] | EC50 [19] [µM] | Activity [20] | also measured
O=c1[nH]cnc2c1c(-c1ccoc1)cn2[C@@H]1O[C@H](CO)[C@@H](O)[C@H]1O | inactive | inactive | inactive | 6.37 | > 44 | inactive | 14.8 | > 20 | 12.5 | inactive | inactive | > 20 | inactive | > 100 | 22.3 | 10.3 | 12.1 | inactive | 4.54 | inactive | IC50 [21]: 9.03 µM; IC50 [22]: > 100 µM; IC50 [23]: > 20 µM; CC50 [24]: > 44 µM; Activity [25]: inactive; Activity [26]: inactive; IC50 [27]: 14.5 µM; Activity [28]: inactive
Cc1ncnc2c1c(-c1cccs1)cn2[C@@H]1O[C@H](CO)[C@@H](O)[C@H]1O | inactive | inactive | inactive | 5.73 | > 44 | inactive | > 20 | > 15 | > 20 | inactive | inactive | > 20 | inactive | > 100 | > 44 | > 20 | > 15 | inactive | 6.67 | inactive | IC50 [21]: > 20 µM; IC50 [22]: > 100 µM; IC50 [23]: > 20 µM; CC50 [24]: > 44 µM; Activity [25]: inactive; Activity [26]: inactive; IC50 [27]: > 20 µM; Activity [28]: inactive
O=c1[nH]cnc2c1c(-c1cccs1)cn2[C@@H]1O[C@H](CO)[C@@H](O)[C@H]1O | inactive | inactive | inactive | > 20 | > 44 | inactive | > 20 | > 20 | > 20 | inactive | inactive | > 20 | inactive | > 100 | > 44 | > 20 | > 20 | inactive | > 44 | inactive | IC50 [21]: > 20 µM; IC50 [22]: > 100 µM; IC50 [23]: > 20 µM; CC50 [24]: > 44 µM; Activity [25]: inactive; Activity [26]: inactive; IC50 [27]: > 20 µM; Activity [28]: inactive
Cc1nc(N)c2c(I)cn([C@@H]3O[C@H](CO)[C@@H](O)[C@H]3O)c2n1 | inactive | inactive | inactive | 2.05 | > 44 | inactive | > 20 | 4.18 | 5.12 | inactive | inactive | 12.1 | inactive | 24.6 | > 44 | > 20 | 6.31 | inactive | 2.45 | inactive | IC50 [21]: 9.03 µM; IC50 [22]: 85.8 µM; IC50 [23]: 3.48 µM; CC50 [24]: > 44 µM; Activity [25]: inactive; Activity [26]: inactive; IC50 [27]: 1.11 µM; Activity [28]: inactive
